Test [1] can be described thus: Her2 expression decrease, cell viability multiplex – SKBR3 breast tumor cells, AlphaScreen, ATP viability, primary screen (AID 461;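 active = Her2 level under about 52% in both replicate screens, with viability over 70% of control, limit read from the data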;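 as to Her2 level: lower value means less Her2 protein in the cells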;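 as to viability: percent of carrier control wells set as 100% viability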). Particulars: SKBR3 Her2 protein level, 18-24 h, measured here: SKBR3 viability, ATP luminescence, at 10 µM.
In test [2] the target is Receptor tyrosine-protein kinase erbB-2 (Homo sapiens) (UniProt P04626). Described as above. As to conditions: 18-24 h, at 10 µM, stronger effect = lower value.
Receptor tyrosine-protein kinase erbB-2 (Homo sapiens), sequence (P04626 whole entry, looked up): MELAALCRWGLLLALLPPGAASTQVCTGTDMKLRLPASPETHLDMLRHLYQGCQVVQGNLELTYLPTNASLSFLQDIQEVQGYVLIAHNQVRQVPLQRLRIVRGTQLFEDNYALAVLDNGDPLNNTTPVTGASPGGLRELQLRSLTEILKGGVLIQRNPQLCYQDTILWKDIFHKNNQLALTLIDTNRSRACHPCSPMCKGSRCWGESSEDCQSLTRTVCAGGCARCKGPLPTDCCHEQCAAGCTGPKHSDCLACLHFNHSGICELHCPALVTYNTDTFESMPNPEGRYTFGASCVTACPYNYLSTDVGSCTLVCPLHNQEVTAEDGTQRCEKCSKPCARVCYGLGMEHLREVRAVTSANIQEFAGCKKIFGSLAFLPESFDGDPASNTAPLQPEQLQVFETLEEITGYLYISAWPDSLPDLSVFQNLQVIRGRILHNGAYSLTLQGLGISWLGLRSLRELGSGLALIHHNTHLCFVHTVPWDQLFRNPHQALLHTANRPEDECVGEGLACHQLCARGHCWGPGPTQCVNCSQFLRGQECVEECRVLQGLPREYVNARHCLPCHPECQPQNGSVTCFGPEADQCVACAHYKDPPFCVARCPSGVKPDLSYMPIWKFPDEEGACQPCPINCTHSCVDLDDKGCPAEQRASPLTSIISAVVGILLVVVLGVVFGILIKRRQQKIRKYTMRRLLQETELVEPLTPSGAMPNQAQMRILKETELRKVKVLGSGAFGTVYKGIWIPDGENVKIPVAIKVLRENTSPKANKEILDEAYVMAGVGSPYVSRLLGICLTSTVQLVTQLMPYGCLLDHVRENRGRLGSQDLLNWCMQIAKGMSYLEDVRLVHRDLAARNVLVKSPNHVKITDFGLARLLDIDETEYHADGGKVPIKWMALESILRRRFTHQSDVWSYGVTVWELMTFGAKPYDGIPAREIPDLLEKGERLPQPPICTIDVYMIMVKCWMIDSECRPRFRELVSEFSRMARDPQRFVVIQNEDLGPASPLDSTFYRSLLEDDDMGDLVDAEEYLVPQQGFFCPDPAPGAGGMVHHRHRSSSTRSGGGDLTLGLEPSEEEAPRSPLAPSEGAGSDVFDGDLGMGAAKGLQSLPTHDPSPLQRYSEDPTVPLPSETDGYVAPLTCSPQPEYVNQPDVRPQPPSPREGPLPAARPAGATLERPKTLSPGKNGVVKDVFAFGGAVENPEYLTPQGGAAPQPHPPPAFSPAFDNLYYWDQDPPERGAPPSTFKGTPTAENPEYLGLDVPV
Test [3] in a line: reduced viability of SK-BR-3 breast cancer cells – cell-based, 24 h, human, pilot screen (AID 572).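 Also: compound exposure lasted between 18 and 24 h rather than exactly 24 h; 100% = carrier-treated control wells.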 As to conditions: SK-BR-3 viability, CellTiter-Glo luminescence, at 10 µM, stronger effect = lower value. On the technique in general: Cellular ATP, detected with luciferase, serves as a proxy for viable cell number.
A short description of test [4]: HUVEC growth inhibition – cell-based, human, primary screen (AID 575;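 active = viability at or below 30% in both replicate assays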;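 also: 100% = median of untreated cell wells with 0.1% DMSO on each plate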). As to conditions: HUVEC proliferation, CellTiter-Glo luminescence, 72 h; at 10 µM; stronger effect = lower value. In a few lines: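 system = HUVEC primary cells | amount = 1250 cells/well | buffer or medium = supplemented EBM, 2% fetal bovine serum | dosing = single-point 10 µM, DMSO 0.1% final | times = 72 h compound incubation | detection = CTG luminescence | read-out = % viability relative to median vehicle-well signal on each plate | control set = vehicle and MePR control wells | format = collagen-coated 384-well format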

Test [5] can be described thus: H69AR cell proliferation blockers – human, duplicate replicates, primary screen (AID 580;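 active = viability at or under a set limit in both replicates, limit being median viability minus 3 SD, cut at about 48% in these data, passing the limit was not always enough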;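 also: 100% = mean luminescence of untreated wells and 0% = no signal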). Particulars: H69AR lung tumor cells viability, ATP luminescence, 72 h; at 10 µM; stronger effect = lower value.
Test [6] can be described thus: MRP1 drug-resistance reversers in H69AR cells – cell-based, doxorubicin co-treatment, pilot screen (AID 601;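 active = viability loss from added drug above about 55%, and viability with drug at most 40%, in both replicates, limit read from the data, passing the limit was not always enough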). As to conditions: CellTiter-Glo, 72 h, at 10 µM; for differential viability (reversal): stronger effect = higher value.
Test [7] is described as follows: yeast transport mutant growth inhibition pilot in 384-well plates, post-Golgi transport modulator project (AID 636; in the data active = inhibition above about 31%). Particulars: absorbance 615 nm, about 18 h, stronger effect = higher value.
Test [8] can be described thus: growth suppression of yeast trafficking mutant, preliminary HTS, modulators of trafficking downstream of Golgi apparatus project, 1536-format plate, OD 615 nm (AID 637; in the data active = inhibition above about 30%). Particulars: yeast transport mutant growth, absorbance 615 nm, 18 h; stronger effect = higher value.
The mark [9] stands for this setting: H69AR cells + 2 uM doxorubicin, measured here: viability with 2 uM doxorubicin, stronger effect = lower value.
[10] abbreviates: H69AR cells, compound alone cytotoxicity.

Structures are written as SMILES. Active and inactive are the calls of the source.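 The calls were made as follows, unless noted: active = viability at or below 10% of carrier control in both of two separate runs; inconclusive = viability at or below 10% in only one of the two runs; inactive = the rest.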

Regarding `Cc1ncoc1C(=O)Nc1cccc(Cl)c1C`, the viability in test [1] was 104%; in test [3], 104% (inactive); in test [4] it was 113% (inactive); in test [5], 101% (inactive); in test [6] (setting [9]), 85.1%; in test [6] (setting [10]) it was 101%. In addition, the Her2 level in test [2] was 114% (inactive). In test [6] (H69AR cells + 2 uM doxorubicin), the differential viability (reversal) is 15.6% (inactive). For the same molecule, the figures for the inhibition in test [7] and in test [8] were -3.78% (inactive) and 0.33% (inactive), respectively.

As for `Cc1ccccc1NC(=O)CSc1nc(N)c(C#N)c(-c2cccs2)c1C#N`, the viability in test [1] was 115%; in test [3] it was 115% (inactive); in test [4], 72.3% (inactive); in test [5] it was 30.2% (active); in test [6] (setting [9]), 27.1%; in test [6] (setting [10]) it was 30.2%. Besides, in test [2], the Her2 level is 77% (inactive). Also, in test [6] (H69AR cells + 2 uM doxorubicin), the differential viability (reversal) is 3.09% (inactive). For the same molecule, the inhibition in test [7] is -9.32% (inactive); in test [8], 6.83% (inactive).

As for `O=C(c1ccco1)N1CCN(/C(=N/S(=O)(=O)c2cccs2)c2ccccc2Cl)CC1`, the viability in test [1] is 77%; in test [3], 77% (inactive); in test [4], 88.7% (inactive); in test [5], 93.1% (inactive); in test [6] (setting [9]), 92.3%; in test [6] (setting [10]), 93.1%. The Her2 level in test [2] is 81% (inactive). The differential viability (reversal) in test [6] (H69AR cells + 2 uM doxorubicin) was 0.85% (inactive). Besides, the inhibition in test [7] is -4.73% (inactive); in test [8] it was -3.77% (inactive).

For `Cc1ccccc1CN1CCNC1=O`, the viability is 114% in test [1]; 114% (inactive) in test [3]; 88.3% (inactive) in test [4]; 90.8% (inactive) in test [5]; 81.9% in test [6] (setting [9]); 90.8% in test [6] (setting [10]). In addition, in test [2], the Her2 level was 80% (inactive). Besides, the differential viability (reversal) in test [6] (H69AR cells + 2 uM doxorubicin) is 8.97% (inactive). Moreover, the inhibition in test [7] was -3.16% (inactive); in test [8] it was 6.61% (inactive).

Regarding `COc1ccc(N2CCN(c3ccc(N)cc3C#N)CC2)cc1`, the viability in test [1] was 103%; in test [3], 103% (inactive); in test [4], 78.2% (inactive); in test [5] it was 95% (inactive); in test [6] (setting [9]) it was 92.7%; in test [6] (setting [10]), 95%. Besides, in test [2], the Her2 level is 88.5% (inactive). The differential viability (reversal) in test [6] (H69AR cells + 2 uM doxorubicin) was 2.29% (inactive). For the same molecule, the inhibition in test [7] was -3.38% (inactive); in test [8] it was 0.32% (inactive).

Consider `CCC(=O)N1CCCc2cc(S(=O)(=O)N3CCCc4ccccc43)ccc21`, for which the viability in test [1] was 89.5%; in test [3] it was 89.5% (inactive); in test [4], 87.2% (inactive); in test [5], 77.6% (inactive); in test [6] (setting [9]) it was 81.5%; in test [6] (setting [10]), 77.6%. Besides, the Her2 level in test [2] was 76.5% (inactive). The differential viability (reversal) in test [6] (H69AR cells + 2 uM doxorubicin) was -3.92% (inactive). The inhibition in test [7] was -2.76% (inactive); in test [8], -2.1% (inactive).

Consider `Cc1ccc(S(=O)(=O)N(CC(=O)N2CCC(C(N)=O)CC2)c2cccc(C(F)(F)F)c2)cc1`, for which the viability was 99.5% in test [1]; 99.5% (inactive) in test [3]; 87.8% (inactive) in test [4]; 82.9% (inactive) in test [5]; 89.4% in test [6] (setting [9]); 82.9% in test [6] (setting [10]). Besides, in test [2], the Her2 level is 120% (inactive). In test [6] (H69AR cells + 2 uM doxorubicin), the differential viability (reversal) is -6.52% (inactive). Further, the inhibition is -3.33% (inactive) in test [7] and 5% (inactive) in test [8].

Turning to `O=C(O)CCCc1nc(-c2ccccc2)no1`, the viability in test [1] was 91.5%; in test [3] it was 91.5% (inactive); in test [4], 96% (inactive); in test [5], 97% (inactive); in test [6] (setting [9]), 97.8%; in test [6] (setting [10]), 97%. Besides, the Her2 level in test [2] was 87.5% (inactive). Also, the differential viability (reversal) in test [6] (H69AR cells + 2 uM doxorubicin) is -0.87% (inactive). For the same molecule, the inhibition in test [7] was -4.53% (inactive); in test [8], 0.95% (inactive).

`Oc1ccc2cccnc2c1`: the viability in test [1] is 94.5%; in test [3], 94.5% (inactive); in test [4], 107% (inactive); in test [5] it was 106% (inactive); in test [6] (setting [9]), 100%; in test [6] (setting [10]) it was 106%. Further, the Her2 level in test [2] is 108% (inactive). Moreover, the differential viability (reversal) in test [6] (H69AR cells + 2 uM doxorubicin) is 5.68% (inactive). Further, the inhibition in test [7] was -4.8% (inactive); in test [8] it was -8.41% (inactive).

`Cc1cc(C)c2nc(N)sc2c1`: the viability in test [1] was 95.5%; in test [3] it was 95.5% (inactive); in test [4] it was 105% (inactive); in test [5], 103% (inactive); in test [6] (setting [9]) it was 85.8%; in test [6] (setting [10]) it was 103%. Besides, the Her2 level in test [2] is 108% (inactive). The differential viability (reversal) in test [6] (H69AR cells + 2 uM doxorubicin) was 16.9% (inactive). Also, the inhibition was -6.62% (inactive) in test [7] and -3.33% (inactive) in test [8].

As for `O=c1[nH]c(SCc2ccccc2Cl)nc2c1CCCC2`, the viability was 100% in test [1]; 100% (inactive) in test [3]; 65.4% (inactive) in test [4]; 89.5% (inactive) in test [5]; 92.7% in test [6] (setting [9]); 89.5% in test [6] (setting [10]). In addition, the Her2 level in test [2] is 75.5% (inactive). Besides, the differential viability (reversal) in test [6] (H69AR cells + 2 uM doxorubicin) was -3.21% (inactive). For the same molecule, the values for the inhibition in test [7] and in test [8] were -5.13% (inactive) and 0.17% (inactive), respectively.

With `Cc1ccc(NC(=O)C2CCCN(S(=O)(=O)c3cnc[nH]3)C2)cc1F` (stereo not given), the viability in test [1] is 104%; in test [3] it was 104% (inactive); in test [4] it was 111% (inactive); in test [5] it was 95.1% (inactive); in test [6] (setting [9]), 95.3%; in test [6] (setting [10]) it was 95.1%. In addition, the Her2 level in test [2] is 94% (inactive). For the same molecule, the differential viability (reversal) in test [6] (H69AR cells + 2 uM doxorubicin) is -0.16% (inactive). The inhibition in test [7] was -3.73% (inactive); in test [8], -3.11% (inactive).

Turning to `CCN1C(=O)NC(c2cc(Br)ccc2OC)C(C(=O)OC)=C1C` (stereo not given), the viability was 104% in test [1]; 104% (inactive) in test [3]; 104% (inactive) in test [4]; 95.3% (inactive) in test [5]; 98% in test [6] (setting [9]); 95.3% in test [6] (setting [10]). Moreover, the Her2 level in test [2] is 114% (inactive). Further, in test [6] (H69AR cells + 2 uM doxorubicin), the differential viability (reversal) is -2.65% (inactive). Also, the inhibition in test [7] was -2.63% (inactive); in test [8], -8.1% (inactive).

Regarding `CCOC(=O)c1cnc(SCC)[nH]c1=O`, the viability in test [1] was 84.5%; in test [3], 84.5% (inactive); in test [4], 84.4% (inactive); in test [5], 97% (inactive); in test [6] (setting [9]) it was 103%; in test [6] (setting [10]), 97%. Also, the Her2 level in test [2] was 101% (inactive). In test [6] (H69AR cells + 2 uM doxorubicin), the differential viability (reversal) was -5.68% (inactive). The inhibition was -1.92% (inactive) in test [7] and -8% (inactive) in test [8].

As a reminder, the viability is a read-out of living cells in per cent, often relative to untreated cells. As a reminder, the inhibition is the drop in the measured response relative to a control, in per cent.
